Laboratory results from ChEMBL document CHEMBL3286096, “Synthesis, biological evaluation and docking study of 3-aroyl-1-(4-sulfamoylphenyl)thiourea derivatives as 15-lipoxygenase inhibitors” (Eur J Med Chem, 2014).
Activity calls are given as the source filed them. The calls are words filed in the database; no cut-off is given here.

System: PC-12
Assay: Neuroprotective activity against H2O2-induced rat differentiated PC12 cell death assessed as increase in cell viability at 5 uM after 24 hrs by MTT assay
Type: functional, cell-based
Conditions: not given
In short: (§1)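 Rat PC12 cells grown in RPMI 1640 with 10% FCS, penicillin and streptomycin, then differentiated by a previously reported protocol. Differentiated cells were pretreated with compound at 1, 5 or 10 for 3 h before H2O2 exposure. Viability was read by MTT 24 h later and expressed relative to the H2O2-treated group.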

Q: With `O=c1c(O)c(-c2ccc(O)c(O)c2)oc2cc(O)cc(O)c12` [QUERCETIN] as the compound, how does the Activity read?
A: Active

System: not listed separately
Assay: Inhibition of soybean 15-LOX1 by UV spectrophotometric analysis
Parameters: species or system Glycine max
Conditions: not given

Q: With `NS(=O)(=O)c1ccc(NC(=S)NC(=O)c2ccc3ccccc3c2)cc1` as the compound, how does the IC50 read?
A: Not Active

Q: Which IC50 does the source give for `NS(=O)(=O)c1ccc(NC(=S)NC(=O)c2ccc([N+](=O)[O-])cc2)cc1` here?
A: ND(Insoluble)

Same assay, conditions: read-out: IC50

Q: For `Cc1ccccc1C(=O)NC(=S)Nc1ccc(S(N)(=O)=O)cc1`, which IC50 is on record?
A: 8.1 µM

Q: Which IC50 does the source give for `NS(=O)(=O)c1ccc(NC(=S)NC(=O)c2ccco2)cc1` here?
A: 45 µM

Q: For `Cc1cccc(C(=O)NC(=S)Nc2ccc(S(N)(=O)=O)cc2)c1`, which IC50 is on record?
A: 1.8 µM

Q: For `NS(=O)(=O)c1ccc(NC(=S)NC(=O)c2cccc(F)c2)cc1`, which IC50 is on record?
A: 8.7 µM

Q: Which IC50 does the source give for `O=c1c(O)c(-c2ccc(O)c(O)c2)oc2cc(O)cc(O)c12` [QUERCETIN] here?
A: 18 µM

Q: With `NS(=O)(=O)c1ccc(NC(=S)NC(=O)c2cccs2)cc1` as the compound, how does the IC50 read?
A: 36 µM

Q: Which IC50 does the source give for `Cc1ccc(C(=O)NC(=S)Nc2ccc(S(N)(=O)=O)cc2)cc1` here?
A: 28 µM

Q: Which IC50 does the source give for `NS(=O)(=O)c1ccc(NC(=S)NC(=O)c2ccccc2)cc1` here?
A: 6 µM

Q: For `NS(=O)(=O)c1ccc(NC(=S)NC(=O)c2ccc(Cl)cc2)cc1`, which IC50 is on record?
A: 25 µM

Q: With `NS(=O)(=O)c1ccc(NC(=S)NC(=O)c2cc(F)c(F)c(F)c2F)cc1` as the compound, how does the IC50 read?
A: 12.6 µM

Q: For `COc1ccc(C(=O)NC(=S)Nc2ccc(S(N)(=O)=O)cc2)cc1`, which IC50 is on record?
A: 22.7 µM

Q: With `NS(=O)(=O)c1ccc(NC(=S)NC(=O)c2ccccc2Cl)cc1` as the compound, how does the IC50 read?
A: 18.7 µM

Q: For `NS(=O)(=O)c1ccc(NC(=S)NC(=O)c2cccc(Cl)c2)cc1`, which IC50 is on record?
A: 6.7 µM

Q: For `NS(=O)(=O)c1ccc(NC(=S)NC(=O)c2ccc(Cl)cc2Cl)cc1`, which IC50 is on record?
A: 23.6 µM

System: not listed separately
Assay: Neuroprotective activity against H2O2-induced rat differentiated PC12 cell death assessed as increase in cell viability at 10 uM after 24 hrs by MTT assay
Type: functional, PC-12
Conditions: not given
In short: as §1

Q: For `Cc1cccc(C(=O)NC(=S)Nc2ccc(S(N)(=O)=O)cc2)c1`, which Activity is on record?
A: 50%

System: PC-12
Assay: Neuroprotective activity against H2O2-induced rat differentiated PC12 cell death assessed as increase in cell viability at 1 to 10 uM after 24 hrs by MTT assay
Type: functional, cell-based
Conditions: not given
In short: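 Rat PC12 cells were grown in RPMI 1640 with 10% FCS plus penicillin/streptomycin, then differentiated by a published protocol. Differentiated cells were pretreated with compound at 1, 5 and 10 for 3 h before H₂O₂ exposure, with quercetin 5 as reference. Viability was measured by MTT after 24 h and expressed relative to the H₂O₂-treated group.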

Q: Which Activity does the source give for `Cc1cccc(C(=O)NC(=S)Nc2ccc(S(N)(=O)=O)cc2)c1` here?
A: Active
